Laboratory results taken from ChEMBL document CHEMBL1149438, “Antimalarial activity of 4-(5-trifluoromethyl-1H-pyrazol-1-yl)-chloroquine analogues” (Bioorg Med Chem Lett, 2006).
≈ marks a conversion by molar mass, not a printed value.

Key:
[1] = system: Plasmodium falciparum; test: Antimalarial activity against chloroquine-resistant Plasmodium falciparum W2 infected human erythrocytes; type: functional, organism-based
Outline: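 P. falciparum W2 (chloroquine-resistant) grown in human O+ erythrocytes, RPMI 1640 with 10% human plasma. Sorbitol-synchronized trophozoites plated at 2% parasitaemia, 2.5% haematocrit. Molecules dissolved in ethanol, serially diluted in hypoxanthine-free RPMI 1640, chloroquine reference run in parallel. Growth read by [³H]hypoxanthine incorporation. IC50 taken relative to drug-free control cultures.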

[2] = system: Plasmodium berghei; test: Growth inhibition of Plasmodium berghei infected BALB/c mice (Mus musculus) at 20 mg/kg subcutaneous dose; type: functional, NK65; set-up: scale not given: the % may be the effect or the level left
Outline: (§1)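 Balb/c mice infected with blood-stage P. berghei, 6 per group, given 20 mg/kg orally or subcutaneously. Controls were untreated or saline-treated mice, plus mice given non-curative chloroquine. Blood smears were methanol-fixed and Giemsa-stained, and parasitaemia was counted in 1000 to 6000 erythrocytes. Percent reduction of parasite growth is relative to non-treated mice at day 7 post-inoculation.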

[3] = system: Plasmodium berghei; test: Growth inhibition of Plasmodium berghei infected BALB/c mice (Mus musculus) at 20 mg/kg perorallydose; type: functional, NK65; set-up: scale not given: the % may be the effect or the level left; details: route oral; outline: as §1
[4] = system: Plasmodium berghei; test: Growth inhibition of Plasmodium berghei infected BALB/c mice (Mus musculus) at 15 mg/kg subcutaneous dose; type: functional, NK65; set-up: scale not given: the % may be the effect or the level left
[5] = system: Plasmodium berghei; test: Growth inhibition of Plasmodium berghei in BALB/c mice (Mus musculus) at 15 mg/kg peroral dose; type: functional, NK65; set-up: scale not given: the % may be the effect or the level left; details: route oral

| Compound | IC50 [1] [µg/mL] | other results |
| --- | --- | --- |
| FC(F)(F)c1cc(-c2ccccc2)nn1-c1ccnc2cc(Cl)ccc12 | 9.53 (≈ 25.5 µM) |  |
| Cc1cc(C(F)(F)F)n(-c2ccnc3cc(Cl)ccc23)n1 | 4.29 (≈ 13.8 µM) |  |
| COc1ccc(C2=NN(c3ccnc4cc(Cl)ccc34)C(O)(C(F)(F)F)C2)cc1 (stereo not given) | > 50 |  |
| FC(F)(F)c1cc(-c2ccc(Cl)cc2)nn1-c1ccnc2cc(Cl)ccc12 | > 50 |  |
| OC1(C(F)(F)F)CC(c2ccc(F)cc2)=NN1c1ccnc2cc(Cl)ccc12 (stereo not given) | 2.13 (≈ 5.2 µM) |  |
| O=[N+]([O-])c1ccc(C2=NN(c3ccnc4cc(Cl)ccc34)C(O)(C(F)(F)F)C2)cc1 (stereo not given) | 5.71 (≈ 13.1 µM) |  |
| OC1(C(F)(F)F)CC(c2ccccc2)=NN1c1ccnc2cc(Cl)ccc12 (stereo not given) | 1.39 (≈ 3.55 µM) | Activity [2]: 0%; Activity [3]: 0% |
| FC(F)(F)c1cc(-c2ccc(Br)cc2)nn1-c1ccnc2cc(Cl)ccc12 | > 50 |  |
| O=[N+]([O-])c1ccc(-c2cc(C(F)(F)F)n(-c3ccnc4cc(Cl)ccc34)n2)cc1 | > 50 |  |
| Cc1ccc(C2=NN(c3ccnc4cc(Cl)ccc34)C(O)(C(F)(F)F)C2)cc1 (stereo not given) | 3.04 (≈ 7.49 µM) |  |
| OC1(C(F)(F)F)CC(c2ccc(Cl)cc2)=NN1c1ccnc2cc(Cl)ccc12 (stereo not given) | 1.69 (≈ 3.97 µM) | Activity [2]: 47%; Activity [3]: 0% |
| CCN(CC)CCCC(C)Nc1ccnc2cc(Cl)ccc12 (stereo not given) [CHLOROQUINE] |  | Activity [4]: 100%; Activity [5]: 53% |
| OC1(C(F)(F)F)CC(c2ccc(Br)cc2)=NN1c1ccnc2cc(Cl)ccc12 (stereo not given) | 1.55 (≈ 3.29 µM) | Activity [2]: 82%; Activity [3]: 0% |
| FC(F)(F)c1cc(-c2ccc(-c3ccccc3)cc2)nn1-c1ccnc2cc(Cl)ccc12 | 18.5 (≈ 41.2 µM) |  |
| COc1ccc(-c2cc(C(F)(F)F)n(-c3ccnc4cc(Cl)ccc34)n2)cc1 | > 50 |  |
| Fc1ccc(-c2cc(C(F)(F)F)n(-c3ccnc4cc(Cl)ccc34)n2)cc1 | 27.6 (≈ 70.5 µM) |  |
| Cc1ccc(-c2cc(C(F)(F)F)n(-c3ccnc4cc(Cl)ccc34)n2)cc1 | > 50 |  |
| OC1(C(F)(F)F)CC(c2ccc(-c3ccccc3)cc2)=NN1c1ccnc2cc(Cl)ccc12 (stereo not given) | 2.12 (≈ 4.53 µM) |  |
